{"data": "Experimental data collected from several papers", "organism": "Klebsiella pneumoniae"}
{"Compound": "COc1cc(C=Nc2ccccc2Br)ccc1O", "test": "microbial growth, disc diffusion", "setting": "2000 µg/mL, 24 h", "quantity": "inhibition zone", "result": "14.7 mm"}
{"Compound": "Cc1[nH]c(C(=O)Nc2ccc(C(=O)NCc3n[nH]c(=O)o3)cc2N2CCN(C(=O)OC(C)(C)C)CC2)c(Cl)c1Cl", "test": "microbial growth, broth dilution", "system": "ATCC700603", "quantity": "MIC", "result": "> 32 µg/mL"}
{"Compound": "C[C@H]1COc2c(N3CCN(C)CC3)c(F)cc3c(=O)c(C(=O)O)cn1c23", "test": "microbial killing", "system": "ATCC27736", "quantity": "MBC", "result": "0.06 µg/mL"}
{"Compound": "COc1cc(C=Nc2cccc(O)c2)ccc1O", "test": "microbial growth, disc diffusion", "setting": "2000 µg/mL, 24 h", "quantity": "inhibition zone", "result": "15.5 mm"}
{"Compound": "C[C@H]1COc2c(N3CCN(C)CC3)c(F)cc3c(=O)c(C(=O)O)cn1c23", "test": "microbial growth, broth dilution", "quantity": "MIC", "result": "> 16 µg/mL"}
{"Compound": "CC(C)(O/N=C(\\C(=O)N[C@@H]1C(=O)N2C(C(=O)[O-])=C(C[n+]3ccccc3)CS[C@H]12)c1csc(N)n1)C(=O)O", "test": "microbial growth, broth dilution", "system": "ATCC13883", "setting": "20 h", "quantity": "MIC", "result": "< 0.5 µg/mL"}
{"Compound": "CCC(C)CCCC(=O)N[C@@H](CCN)C(=O)N[C@H](C(=O)N[C@@H](CCN)C(=O)N[C@H]1CCNC(=O)[C@H]([C@@H](C)O)NC(=O)[C@H](CCN)NC(=O)[C@H](CCN)NC(=O)[C@H](CC(C)C)NC(=O)[C@@H](CC(C)C)NC(=O)[C@H](CCN)NC1=O)[C@@H](C)O (stereo partly drawn)", "test": "microbial growth, broth dilution", "quantity": "MIC", "result": "0.5 µg/mL"}
{"Compound": "CC(C)(O/N=C(\\C(=O)N[C@@H]1C(=O)N2C(C(=O)[O-])=C(C[n+]3ccccc3)CS[C@H]12)c1csc(N)n1)C(=O)O", "test": "microbial growth, disc diffusion", "setting": "2000 µg/mL, 24 h", "quantity": "inhibition zone", "result": "12 mm"}
{"Compound": "Cc1[nH]c(C(=O)Nc2ccc(C(=O)NCC(=O)O)cc2N2CC[C@H](N)C2)c(Cl)c1Cl.Cl", "test": "microbial growth, broth dilution", "system": "ATCC700603", "quantity": "MIC", "result": "> 32 µg/mL"}
{"Compound": "COc1cc(C=Nc2ccc(Cl)cc2Cl)ccc1O", "test": "microbial growth, disc diffusion", "setting": "2000 µg/mL, 24 h", "quantity": "inhibition zone", "result": "15 mm"}
{"Compound": "Cl.N[C@H]1CCN(c2cc(C(=O)NCC(=O)O)ccc2NC(=O)c2cc(Br)c(Br)[nH]2)C1", "test": "microbial growth, broth dilution", "system": "ATCC700603", "quantity": "MIC", "result": "> 32 µg/mL"}
{"Compound": "C[C@@H](O)[C@H]1C(=O)N2C(C(=O)O)=C(S[C@@H]3CN[C@H](C(=O)N(C)C)C3)[C@H](C)[C@H]12", "test": "microbial growth, broth dilution", "setting": "clinical isolate", "quantity": "MIC90", "result": "1020 µg/mL"}
